Screening results: PubChem BioAssay, Broad Institute
dFosB act-1: enhances mouse delta FosB homodimer DNA binding; P13346; purified delta FosB, TAMRA-CDK5 oligo fluorescence polarization; percent of positive-control signal above neutral wells; activation, % at 25 µM; hit rate 0.99% among 340,000; AID 493131;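 active = mean activation above about 17%, with every replicate also reaching it, limit read from the data, passing the limit was not always enough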
S100A4 MyoIIA: inhibitors of human S100A4 binding to myosin IIA peptide; S100A4/TAMRA-MyoIIA peptide fluorescence polarization; inhibition, % at 10.7 µM; hit rate 0.14% among 360,000; AID 652163;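 active = mean inhibition of at least 70% across replicates, with every replicate also reaching that level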
Target sequence (P26447 whole entry, looked up): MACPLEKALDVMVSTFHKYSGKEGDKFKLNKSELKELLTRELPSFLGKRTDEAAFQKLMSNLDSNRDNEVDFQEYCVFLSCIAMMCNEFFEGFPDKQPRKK
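Material: S100A4 monomer (human). Medium: Calcium-containing HEPES buffer, pH 7.2. Probe or stimulus: labelled myosin peptide probe, 5 nM. Compound dosing: one concentration per compound. Timing: polarization read 5 min after assay mix addition, stable 5–60 min. Benchmarks: DMSO as neutral control, TFP as positive control.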
RAD54 inh: inhibitors of human RAD54 branch migration. Q92698. hit rate 0.14% among 360,000. inhibition, % at 10.4 µM. RAD54 Holliday junction branch migration, FAM/BHQ fluorescence;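 active = mean normalized replicate activity at least 40 and at least half of replicates scoring 40 or more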;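 note: 0% = median of neutral control wells and 100% = median of positive control wells; inhibitors cause a drop in the FAM fluorescence signal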
SR-BI HDL uptake: mouse SR-BI HDL lipid transfer inhibition; ldlA[mSR-BI] CHO cells, DiI-HDL uptake fluorescence, 3 h; inhibition, % at 12.5 µM; hit rate 0.96% among 320,000; AID 488896;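 active = mean replicate inhibition of at least 70% and a set share of replicates each scoring 70 or more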;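 note: 0% = median of neutral control wells and 100% = median of positive control wells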
Target sequence (Q61009 whole entry, looked up): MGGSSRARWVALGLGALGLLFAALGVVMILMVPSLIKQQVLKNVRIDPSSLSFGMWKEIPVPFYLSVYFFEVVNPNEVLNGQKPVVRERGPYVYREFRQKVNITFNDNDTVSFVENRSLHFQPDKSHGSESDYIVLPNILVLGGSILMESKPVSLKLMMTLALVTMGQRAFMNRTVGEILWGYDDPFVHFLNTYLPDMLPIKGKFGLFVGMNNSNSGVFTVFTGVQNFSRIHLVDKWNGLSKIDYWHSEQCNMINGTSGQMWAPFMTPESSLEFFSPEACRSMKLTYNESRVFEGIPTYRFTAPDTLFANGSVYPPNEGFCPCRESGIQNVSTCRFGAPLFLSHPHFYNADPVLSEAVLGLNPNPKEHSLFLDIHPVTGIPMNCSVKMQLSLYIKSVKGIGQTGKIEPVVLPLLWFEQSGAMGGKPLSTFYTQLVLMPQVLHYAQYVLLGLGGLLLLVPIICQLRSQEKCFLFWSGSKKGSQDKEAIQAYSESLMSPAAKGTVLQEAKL
SR-BI uptake up: SR-BI HDL lipid transfer activation | CHO ldlA[mSR-BI] cells, DiI-HDL uptake fluorescence, 3 h; 100 = double the neutral-control signal | activation, % at 12.5 µM | hit rate 0.096% among 320,000 | AID 504775;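 active = mean replicate activation of at least 60% and every replicate at or above 60%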;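 note: 0% = median plate neutral-control signal and 100% = twice that signal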
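material = CHO ldlA[mSR-BI] cells | medium = Ham's F12 with 0.5% BSA, HEPES 25 mM, pH 7.4 | reagent = fluorescent DiI-HDL, 10 µg/mL final | compound dosing = single-point compound dose | incubation = 3 h, 37 °C | measured by = bottom-read fluorescence, 550/595 nm | measure = HDL uptake via cellular fluorescence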
PvdQ inh: P. aeruginosa PvdQ acylase inhibition. inhibition, % at 10 µM. purified PvdQ acylase, fluorescence plate reader. AID 488965. hit rate 0.063% among 340,000; in the data active = inhibition above about 30%, passing the limit was not always enough;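 note: 0% = vehicle neutral wells and 100% = reference inhibitor wells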
dFosB act-2: activators of mouse delta FosB homodimer DNA binding; shares compounds with dFosB act-1; purified delta FosB, TAMRA-CDK5 oligo fluorescence polarization; normalised: neutral wells 0, positive control 100; activation, % at 24.9 µM; 2,400 tested, under 10 active;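 active = highest replicate activation at or above 34% and every replicate reaching that threshold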;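 note: higher polarization means more probe DNA bound by delta FosB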
Starred values were filed as active, the others as inactive; i = inactive; . = no result given. Only some compounds are listed: those with a hit (about 1.6% of all), similar ones and a draw of the others.

SMILES	dFosB act-1	S100A4 MyoIIA	RAD54 inh	SR-BI HDL uptake	SR-BI uptake up	PvdQ inh	dFosB act-2
O=C(NCc1ccc2c(c1)OCO2)C1CCN(c2nccc(C(F)(F)F)n2)CC1	18*	1	-13	-19	19	-3	-14
Cc1c(Cl)cccc1NC(=O)CC1Oc2ccccc2NC1=O (stereo unspecified)	23*	-6	.	15	-15	-11	5
CO[C@@H]1CN(C)C(=O)c2cc(NC(=O)C3CCCC3)ccc2OC[C@@H](C)N(C)C[C@@H]1C	.	-2	6	.	.	.	.
COC(=O)c1ccc(NC(=O)c2cccc(NC(=O)c3ccco3)c2)cc1	17*	-1	-5	i	749*	-8	4
CCn1cc(/C=N/NC(=O)COc2cccc3cccnc23)c2ccccc21	-5	.	.	-8	8	2	.
O=c1c2ccc(Cl)cc2[nH]c(=S)n1Cc1cccnc1	20*	.	5	19	-19	-16	6
O=C(/C=C/c1ccccc1)NC(=S)Nc1ccccc1C(=O)NC1CCCCC1	39*	.	-7	9	-9	-5	-4
COc1ccc2c3c([nH]c2c1)[C@H](CO)N(C(=O)Nc1ccc(F)cc1)CC31CN(Cc2nccs2)C1	.	-12	.	.	.	.	.
CCOC(=O)c1ccc(NC(=O)C(=O)NCc2ccc(/C=C(/C#N)C(=O)NCCOC)o2)cc1	23*	18	.	45	-45	6	-2
O=C(COC(=O)/C=C/c1cccc(Cl)c1Cl)Nc1ccc2[nH]c(=O)[nH]c2c1	35*	0	5	-1	1	-5	3
COC(=O)c1ccc(NC(=O)Cn2cnc3c(nnn3-c3cccc(OC)c3)c2=O)cc1	37*	-14	8	-3	3	11	0
Cc1nc2ccccn2c1C(=O)CSc1ccc(Cl)cc1Cl	50*	.	-13	-10	10	-10	1
COc1ccc2nc(NC(=O)c3cccc(-c4cc5ccccc5oc4=O)c3)sc2c1	44*	.	.	77*	-77	-1	0
Cc1cccc(NC(=O)Cn2nnc(C(=O)NCc3cccs3)c2N)c1C	42*	.	-2	-34	34	5	4
O=C(CSc1nc2c([nH]c3ccccc32)c(=O)n1-c1cccc(Cl)c1)N1CCOCC1	55*	-2	2	.	.	-1	4
Cc1noc(C)c1NC(=O)Nc1ccc2c(c1)C(=O)N([C@@H](C)CO)C[C@@H](C)[C@H](CN(C)C(=O)Nc1ccc3c(c1)OCO3)OCCCC[C@@H](C)O2	.	-4	-2	.	.	.	.
COc1ccccc1NC(=O)N[C@H]1CC[C@@H](CCNS(=O)(=O)c2ccc(F)cc2)O[C@H]1CO	.	13	-1	.	.	.	.
CO[C@H]1CN(C)C(=O)c2ccc(NS(=O)(=O)c3ccccc3C)cc2OC[C@@H](C)NC[C@H]1C	.	-12	12	.	.	.	.
Cc1noc(C)c1NC(=O)N[C@H]1CC[C@H](CC(=O)NCCCN(C)C)O[C@@H]1CO	.	-4	-2	.	.	.	.
O=C(CN1CCOCC1)N[C@H]1CC[C@H](CCNC(=O)C2CCC2)O[C@H]1CO	.	45	-18	.	.	.	.
C[C@H](CO)N1C[C@H](C)[C@@H](CN(C)S(C)(=O)=O)Oc2ccc(NC(=O)CCCCCC(=O)Nc3ccccc3N)cc2CC1=O	.	3	1	.	.	.	.
COCC(=O)Nc1ccc2c(c1)C(=O)N(C)C[C@H](OC)[C@@H](C)CN(Cc1ccccn1)[C@@H](C)CO2	.	5	0	.	.	.	.
COC(=O)Cn1c(=NC(=O)CSCC(=O)NC2CCCCC2)sc2cc(OC)ccc21	29*	.	5	61	-61	3	-1
CCCNC(=O)[C@H]1[C@H](CO)[C@H]2Cn3c(cccc3=O)[C@H]2N1C(=O)C1CCC1	.	15	-6	.	.	.	.
O=C(N/N=C/c1cccc2ccccc12)c1cc2ccccc2o1	20*	1	22	15	-15	6	5
SMILES	dFosB act-1	S100A4 MyoIIA	RAD54 inh	SR-BI HDL uptake	SR-BI uptake up	PvdQ inh	dFosB act-2
Cc1cc2oc(C(=O)Nc3ccc(S(=O)(=O)Nc4nccs4)cc3)cc(=O)c2cc1Cl	37*	.	.	7	-7	-11	1
CCCC(=O)Nc1ccccc1-c1nnn(CC(=O)Nc2ccc(OCC)cc2)n1	41*	.	-1	7	-7	-9	4
CO[C@@H]1CN(C)C(=O)c2ccc(NS(=O)(=O)c3ccc(Cl)cc3)cc2OC[C@@H](C)N(C(=O)Cc2cccnc2)C[C@H]1C	.	-1	0	.	.	.	.
C[C@@]12C(=O)Nc3ccc(Cl)cc3C(=O)N1[C@H]1c3cc(Cl)ccc3OC[C@@H]1[C@@H]2c1ccccc1	3	2	-13	1	-1	-13	.
C[C@@H]1CN([C@@H](C)CO)C(=O)c2cccc(NC(=O)C3CC3)c2O[C@H]1CN(C)Cc1ccc(C(F)(F)F)cc1	.	6	-5	.	.	.	.
COc1cc(NC(=O)C2CCCN(S(=O)(=O)c3ccc4[nH]c(=O)ccc4c3)C2)cc(OC)c1 (stereo unspecified)	52*	2	-8	-27	27	1	2
Cc1cc(C)c2cc(CN(CCN3CCCC3)C(=O)Nc3ccc(F)cc3)c(=O)[nH]c2c1	31*	.	8	0	0	4	-8
O=C(Nc1cccnc1Cl)c1cc(-c2ccc(F)cc2)on1	84*	5	-9	.	.	-11	1
Cc1cccn2c(=O)c3cc(C(=O)NC4CCCC4)c(=N)n(Cc4ccc(F)cc4)c3nc12	12	-4	6	-17	17	-10	.
O=C(COc1ccc(F)cc1)Nc1cc(Cl)ccc1-n1cncn1	26*	-1	7	33	-33	6	6
CCCNC(=O)[C@H]1[C@H](CO)[C@H]2Cn3c(ccc(/C=C/c4ccccc4)c3=O)[C@@H]1N2C(=O)c1ccccc1	.	-3	-8	.	.	.	.
COc1ccc(NC(=O)c2ccc(NC(=O)CCS(=O)(=O)c3cccs3)cc2)cc1	30*	-4	4	.	.	-2	-4
C/C(=N\Nc1nc2ccccc2[nH]1)c1ccc2c(c1)OCO2	27*	6	22	24	-24	16	3
COc1ccc(NC(=O)Cn2nnc(C(=O)Nc3ccc(F)c(Cl)c3)c2N)cc1	32*	-2	-5	30	-30	-28	4
CCN(CC)CCNC(=O)CCc1c(C)nc2c(c(C)nn2-c2ccc(C)c(C)c2)c1C	20*	-8	27	47	-47	-24	1
Cc1ccc(C)c(Nc2nn3c(=O)c4ccc(C(=O)NCc5cccnc5)cc4nc3s2)c1	99*	-9	-11	-3	3	-15	-1
